The results in this text go back to ChEMBL document CHEMBL1140583, “A polyacetylene compound from herbal medicine regulates genes associated with thrombosis in endothelial cells” (2007).

What all share (type): functional, Homo sapiens
The subject of test [1] is HUVEC. The experiment in a line: Increase in CYP450, family 1, subfamily B, polypeptide 1 gene expression in HUVEC at 5 ug/ml after 4 hrs relative to control.
Test [2] deals with HUVEC. Briefly: Increase in TI-PARP gene expression in HUVEC at 5 ug/ml after 4 hrs relative to control.
In test [3] the test system is HUVEC. The experiment in a line: Decrease in ATP-binding cassette, subfamily G, member 1 gene expression in HUVEC at 5 ug/ml after 4 hrs relative to control.
The subject of test [4] is HUVEC. Briefly: Increase in solute carrier family 7, member 11 gene expression in HUVEC at 5 ug/ml after 4 hrs relative to control.
The test system of test [5] is HUVEC. Briefly: Increase in SerpinB2 gene expression in HUVEC at 5 ug/ml after 4 hrs relative to control. The method, boiled down:
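HUVEC exposed to the purified compound at 5 μg/ml. SerpinB2 mRNA quantified by real-time RT-PCR against untreated control HUVEC, reported as log2 relative quantity (log2RQ). The same SerpinB2 RT-PCR read-out guided activity-based fractionation of the herbal extract.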

Test [6] has as its system HUVEC. Briefly: Decrease in mesenchyme homebox2 gene expression in HUVEC at 5 ug/ml after 4 hrs relative to control.
The test system of test [7] is HUVEC. The experiment in a line: Decrease in perlecan gene expression in HUVEC at 5 ug/ml after 4 hrs relative to control.
Test [8] has as its system HUVEC. Briefly: Increase in COX2 gene expression in HUVEC at 5 ug/ml after 4 hrs relative to control.
The subject of test [9] is HUVEC. Briefly: Decrease in AT rich interactive domain 1A gene expression in HUVEC at 5 ug/ml after 4 hrs relative to control.
Test [10] relates to HUVEC. The experiment in a line: Decrease in zinc finger and BTB domain containing 16 gene expression in HUVEC at 5 ug/ml after 4 hrs relative to control.

`C/C=C/C#CC#C/C=C/CCC(CCOC(C)=O)OC(C)=O` (stereo not given): the Fold change is recorded as 6.5 in test [1]; 2.3 in test [2]; -1.9 in test [3]; 2.3 in test [4]; 2 in [5]; -2.1 in test [6]. For the same compound, the Fold change in test [7] is on record as -1.7; in test [8] it was 2; in [9], -1.9; in test [10] it was -2.
